Compound activity from PubChem.
NF-kB neuron act: raises NF-kB expression in human neuronal cells; NF-kB reporter expression; active compounds read high; fold change at 12.5 µM; 1.6% of 190,000 active; in the data active means fold change above about 3.3
FLuc stim CS: affects firefly luciferase, flagging false hits in luciferase stimulation screens. ATPlite luciferase biochemical, luminescence, 10 min; 0 = ATP-free wells, 1 = DMSO control. activation factor at 10 µM. AID 1027. P08659. 200,000 tested, under 10 active;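 active means luciferase activation factor, scaled between plate controls, of at least 2 with compound at 10 µM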
Target sequence (P08659 whole entry, looked up): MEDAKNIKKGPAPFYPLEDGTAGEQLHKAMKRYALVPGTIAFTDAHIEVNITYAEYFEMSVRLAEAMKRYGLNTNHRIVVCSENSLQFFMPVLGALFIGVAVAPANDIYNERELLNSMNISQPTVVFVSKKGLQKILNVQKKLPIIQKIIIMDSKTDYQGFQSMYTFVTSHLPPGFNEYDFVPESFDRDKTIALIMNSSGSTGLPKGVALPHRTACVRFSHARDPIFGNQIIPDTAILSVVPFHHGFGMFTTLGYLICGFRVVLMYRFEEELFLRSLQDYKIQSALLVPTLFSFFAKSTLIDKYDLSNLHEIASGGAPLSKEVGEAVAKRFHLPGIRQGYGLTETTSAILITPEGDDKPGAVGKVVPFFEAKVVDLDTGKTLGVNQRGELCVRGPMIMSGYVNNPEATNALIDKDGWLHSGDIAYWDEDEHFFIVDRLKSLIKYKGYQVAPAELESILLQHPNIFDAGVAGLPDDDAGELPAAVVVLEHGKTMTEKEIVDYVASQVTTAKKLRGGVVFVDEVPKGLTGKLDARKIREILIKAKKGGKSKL
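Assay system: Luciferase/luciferin detection reagent, cell-free biochemical luciferase assay / Also added: ATP substrate / Schedule: 10 min at ambient temperature / Measured by: luminescence measurement of luciferase light output / Benchmarks: low control with PBS replacing ATP, high control enzyme plus ATP without compound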
FLuc inh counter: Photinus pyralis luciferase inhibition counter-screen | ATPLite firefly luciferase biochemical luminescence, 10 min | inhibition, % at 10 µM | 1.5% of 200,000 active | AID 1006;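 active means inhibition above about 50% when tested at 10 µM, limit read from the data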
APP 5'UTR act: activates APP 5'UTR luciferase reporter; activation, % at 2 µM; SH-SY5Y APP 5'UTR luciferase reporter, luminescence; zero percent = DMSO vehicle wells; AID 1276; 1% of 190,000 active;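 active means activation above a set limit, based on mean plus 3 SD of controls, cut at about 140% in these data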
PPC-1+TRAIL kill: compounds killing PPC-1 cancer cells with TRAIL present (potentiator screen, no TRAIL-free arm); PPC-1 cells + TRAIL, ATPLite viability luminescence; cell killing (% activity), % at 4 µM or 5 µM; 0.41% of 220,000 active; AID 1443;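 active means cell killing above 50% in the first pass at 4 µM, then a duplicate retest at 5 µM averaging 50% or more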
C8 TRAIL sens: caspase-8 TRAIL sensitization | 1% of 360,000 active | NB7+C8 cells + TRAIL, ATPlite viability luminescence | inhibition (viability loss, TRAIL sensitization), % at 10 µM;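 active means compounds causing at least 50% loss of cell viability in the single-dose screen, relative to plate controls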
PPC-1 tox: kills PPC-1 cells | shares compounds with PPC-1+TRAIL kill | PPC-1 viability, ATPlite luminescence, overnight | cytotoxicity, % at 5 µM | 50% of 1,200 active;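 active means reconfirmed compounds whose average cytotoxicity reaches 50% or more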
Large screens that a line does not name were inactive (follow-up assays come after a bar, where shown). Sampled rows, rich in hits. Any-hit rate of the full collection: about 2.2%.

Cc1cc([N+](=O)[O-])c2ccccc2[n+]1[O-]	PPC-1+TRAIL kill 93.5 (no result: NF-kB neuron act, FLuc stim CS, FLuc inh counter, APP 5'UTR act) | PPC-1 tox 90.8
CN1C(=O)C(C2c3ccccc3C(=O)N2Cc2ccc([N+](=O)[O-])cc2)C(=O)N(C)C1=O (stereo not drawn)	none
CN1CCN(c2nc(N)cc(=O)[nH]2)CC1	none (no result: NF-kB neuron act, FLuc stim CS, FLuc inh counter, APP 5'UTR act)
O=c1[nH]c2ccccc2n1C1CCN(C(CCc2ccccc2)c2nnnn2C2CCCCC2)CC1 (stereo not drawn)	none (no result: NF-kB neuron act, FLuc stim CS, FLuc inh counter, APP 5'UTR act, PPC-1+TRAIL kill)
CN1CCN(c2ccc([N+](=O)[O-])c3no[n+]([O-])c23)CC1	PPC-1+TRAIL kill 78.0, C8 TRAIL sens 94.6 (no result: NF-kB neuron act, FLuc stim CS, FLuc inh counter, APP 5'UTR act) | PPC-1 tox 80.2
CNc1ccc2oc(C[C@H]3O[C@@]4(CC[C@H]3C)O[C@H]([C@H](C)C(=O)c3ccc[nH]3)[C@H](C)C[C@H]4C)nc2c1C(=O)O	C8 TRAIL sens 82.6 (no result: NF-kB neuron act, FLuc stim CS, FLuc inh counter, APP 5'UTR act) | PPC-1 tox inactive
C[C@@H]1CN([C@@H](C)CO)C(=O)CCCn2nncc2CO[C@@H]1CN(C)C(=O)Oc1ccccc1	none (no result: NF-kB neuron act, FLuc stim CS, FLuc inh counter, APP 5'UTR act, PPC-1+TRAIL kill)
Cc1ccc2nc(N3CCN(C)CC3)[nH]c2c1	none | PPC-1 tox inactive
Cc1nc2c(=O)n(C)c(=O)nc-2n(C)n1	PPC-1+TRAIL kill 65.7, C8 TRAIL sens 96.3 | PPC-1 tox 62.3
CC(C)(OOC1(c2ccccc2)NC(=O)c2ccccc21)c1ccccc1 (stereo not drawn)	none (no result: NF-kB neuron act, FLuc stim CS, FLuc inh counter, APP 5'UTR act, PPC-1+TRAIL kill)
CCOc1ccc(C2CC(c3c(O)n(C)c(=O)n(C)c3=O)=NN2)cc1 (stereo not drawn)	PPC-1+TRAIL kill 69.0, C8 TRAIL sens 73.9 (no result: NF-kB neuron act, FLuc stim CS, FLuc inh counter, APP 5'UTR act) | PPC-1 tox 71.2
O=P(/C=C1\OCc2ccccc21)(Oc1ccccc1)Oc1ccccc1	none (no result: NF-kB neuron act, FLuc stim CS, FLuc inh counter, APP 5'UTR act, PPC-1+TRAIL kill)
O=C(NCCN1CCC2(CC1)C(=O)NCN2c1cccc(F)c1)c1ccc2ccccc2c1	none (no result: NF-kB neuron act, FLuc stim CS, FLuc inh counter, APP 5'UTR act, PPC-1+TRAIL kill)
CC12Nc3ccccc3C(=O)N1Cc1cnnn1-c1ccccc12 (stereo not drawn)	none (no result: NF-kB neuron act, FLuc stim CS, FLuc inh counter, APP 5'UTR act, PPC-1+TRAIL kill)
